In assay [1] the target is T1, Glucocorticoid receptor (Homo sapiens, UniProt P04150).
T1 sequence (P04150 whole entry): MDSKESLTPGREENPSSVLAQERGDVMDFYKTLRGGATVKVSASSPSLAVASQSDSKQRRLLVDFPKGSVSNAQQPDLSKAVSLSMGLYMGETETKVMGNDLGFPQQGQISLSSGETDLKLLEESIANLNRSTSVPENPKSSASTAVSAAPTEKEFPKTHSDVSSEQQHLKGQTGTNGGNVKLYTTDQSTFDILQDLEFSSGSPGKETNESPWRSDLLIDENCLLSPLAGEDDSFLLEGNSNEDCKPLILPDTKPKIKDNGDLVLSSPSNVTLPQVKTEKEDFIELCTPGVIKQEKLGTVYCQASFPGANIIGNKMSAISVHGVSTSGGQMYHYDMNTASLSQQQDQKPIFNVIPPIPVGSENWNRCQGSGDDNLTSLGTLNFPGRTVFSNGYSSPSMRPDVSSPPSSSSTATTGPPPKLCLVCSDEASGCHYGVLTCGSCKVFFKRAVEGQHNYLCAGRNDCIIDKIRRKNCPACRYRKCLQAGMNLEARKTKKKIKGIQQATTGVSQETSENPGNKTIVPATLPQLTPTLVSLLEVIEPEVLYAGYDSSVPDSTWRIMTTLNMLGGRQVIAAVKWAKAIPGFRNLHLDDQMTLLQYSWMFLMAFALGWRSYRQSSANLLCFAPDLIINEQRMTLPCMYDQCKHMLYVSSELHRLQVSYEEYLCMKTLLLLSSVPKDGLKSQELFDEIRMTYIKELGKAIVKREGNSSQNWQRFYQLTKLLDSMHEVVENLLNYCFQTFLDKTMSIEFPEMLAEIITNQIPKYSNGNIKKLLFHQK
The assay is described as follows: Transactivation of glucocorticoid receptor ligand binding domain (unknown origin) transfected in human HeLa cells assessed as activation of NP-1 by GAL4 luciferase reporter gene assay. The format is cell-based. For orientation: Reporter assays use an easily measured gene product as a stand-in for the process of interest.

Assay [2] has as its target T2, Glucocorticoid receptor (Homo sapiens) (UniProt P04150).
T2 sequence (whole entry): T1 sequence (P04150 whole entry)
The assay can be described thus: Agonist activity at glucocorticoid receptor in human A549 cells assessed as inhibition of IL-1beta-induced NF-kappaB dependent E-selectin activation by luciferase reporter gene assay relative to dexamethasone. The format is cell-based.

Assay [3] addresses T2, Glucocorticoid receptor (Homo sapiens). The assay is described as follows: Agonist activity at glucocorticoid receptor in human A549 cells assessed as inhibition of PMA-induced AP-1 activation by luciferase reporter gene assay relative to dexamethasone. The class given is cell-based. A digest of the protocol:
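A549 lung epithelial cells stably carrying a luciferase reporter with 5 copies of the AP-1 response element; AP-1 induced with PMA (15 ng/ml). Compound inhibition of induction read as decreased luciferase. […] Means of two or more experiments in triplicate.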

Assay [4] concerns the target T1, Glucocorticoid receptor. The assay is described as follows: Agonist activity at glucocorticoid receptor in human A549 cells assessed as inhibition of PMA-induced AP-1 activation by luciferase reporter gene assay. The format is cell-based.
For assay [5], the target named is T1, Glucocorticoid receptor. The assay is described as follows: Agonist activity at glucocorticoid receptor in human A549 cells assessed as inhibition of IL-1beta-induced NF-kappaB dependent E-selectin activation by luciferase reporter gene assay. The class given is cell-based.
Assay [6] concerns the target T1, Glucocorticoid receptor. The assay is described as follows: Binding affinity to glucocorticoid receptor (unknown origin) by fluorescence polarization assay. (In fluorescence polarisation assays a small probe gives low polarisation when free and higher when bound to something large.)
For assay [7], the target named is T2, Glucocorticoid receptor (Homo sapiens). The assay can be described thus: Transactivation of glucocorticoid receptor ligand binding domain (unknown origin) transfected in human HeLa cells assessed as activation of NP-1 by GAL4 luciferase reporter gene assay relative to dexamethasone. The class given is cell-based. A digest of the protocol: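 HeLa line (NP-1) stably transfected with a GR ligand binding domain chimera in a GAL4 luciferase reporter system, run in agonist mode. Direct GR-LBD activation read as increased luciferase activity. Means of two or more experiments in triplicate.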

Another assay deals with T3, Progesterone receptor (Homo sapiens, UniProt P06401).
T3 sequence (P06401 whole entry): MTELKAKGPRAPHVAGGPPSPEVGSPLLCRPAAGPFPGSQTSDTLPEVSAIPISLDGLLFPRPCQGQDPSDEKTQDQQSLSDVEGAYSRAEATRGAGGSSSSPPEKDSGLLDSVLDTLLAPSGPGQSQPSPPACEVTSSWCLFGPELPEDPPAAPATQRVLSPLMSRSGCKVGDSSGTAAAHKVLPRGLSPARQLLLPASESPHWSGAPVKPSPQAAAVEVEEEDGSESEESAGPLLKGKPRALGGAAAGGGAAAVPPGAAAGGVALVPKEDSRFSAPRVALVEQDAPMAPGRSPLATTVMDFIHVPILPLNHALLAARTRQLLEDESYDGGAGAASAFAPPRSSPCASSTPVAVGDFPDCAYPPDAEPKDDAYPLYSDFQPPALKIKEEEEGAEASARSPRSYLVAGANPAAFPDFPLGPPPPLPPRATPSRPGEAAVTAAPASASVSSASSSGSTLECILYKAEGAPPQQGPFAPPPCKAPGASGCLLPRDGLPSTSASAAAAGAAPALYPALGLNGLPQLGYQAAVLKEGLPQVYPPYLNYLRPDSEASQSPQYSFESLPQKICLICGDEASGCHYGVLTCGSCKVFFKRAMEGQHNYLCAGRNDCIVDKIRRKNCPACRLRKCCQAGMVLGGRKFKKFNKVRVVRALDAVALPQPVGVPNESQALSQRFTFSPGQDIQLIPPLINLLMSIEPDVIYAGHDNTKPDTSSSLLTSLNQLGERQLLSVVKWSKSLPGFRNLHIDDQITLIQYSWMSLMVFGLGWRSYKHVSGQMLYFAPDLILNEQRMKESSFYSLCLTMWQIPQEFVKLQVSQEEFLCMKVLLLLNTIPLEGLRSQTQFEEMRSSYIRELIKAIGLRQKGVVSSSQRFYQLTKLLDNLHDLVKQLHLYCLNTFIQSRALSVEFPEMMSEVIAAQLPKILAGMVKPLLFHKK
The assay can be described thus: Binding affinity to progesterone receptor (unknown origin) by fluorescence polarization assay. An outline of the steps:
(§1)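 Fluorescence polarization competition between test compound and a fluorescently labeled ligand for full-length receptor or its ligand binding domain. IC50 from a four-parameter logistic fit of the polarization signal, converted to Ki with Cheng–Prusoff […]. Means of duplicate experiments.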

In a further assay the target is T4, Androgen receptor (Homo sapiens, UniProt P10275).
T4 sequence (P10275 whole entry): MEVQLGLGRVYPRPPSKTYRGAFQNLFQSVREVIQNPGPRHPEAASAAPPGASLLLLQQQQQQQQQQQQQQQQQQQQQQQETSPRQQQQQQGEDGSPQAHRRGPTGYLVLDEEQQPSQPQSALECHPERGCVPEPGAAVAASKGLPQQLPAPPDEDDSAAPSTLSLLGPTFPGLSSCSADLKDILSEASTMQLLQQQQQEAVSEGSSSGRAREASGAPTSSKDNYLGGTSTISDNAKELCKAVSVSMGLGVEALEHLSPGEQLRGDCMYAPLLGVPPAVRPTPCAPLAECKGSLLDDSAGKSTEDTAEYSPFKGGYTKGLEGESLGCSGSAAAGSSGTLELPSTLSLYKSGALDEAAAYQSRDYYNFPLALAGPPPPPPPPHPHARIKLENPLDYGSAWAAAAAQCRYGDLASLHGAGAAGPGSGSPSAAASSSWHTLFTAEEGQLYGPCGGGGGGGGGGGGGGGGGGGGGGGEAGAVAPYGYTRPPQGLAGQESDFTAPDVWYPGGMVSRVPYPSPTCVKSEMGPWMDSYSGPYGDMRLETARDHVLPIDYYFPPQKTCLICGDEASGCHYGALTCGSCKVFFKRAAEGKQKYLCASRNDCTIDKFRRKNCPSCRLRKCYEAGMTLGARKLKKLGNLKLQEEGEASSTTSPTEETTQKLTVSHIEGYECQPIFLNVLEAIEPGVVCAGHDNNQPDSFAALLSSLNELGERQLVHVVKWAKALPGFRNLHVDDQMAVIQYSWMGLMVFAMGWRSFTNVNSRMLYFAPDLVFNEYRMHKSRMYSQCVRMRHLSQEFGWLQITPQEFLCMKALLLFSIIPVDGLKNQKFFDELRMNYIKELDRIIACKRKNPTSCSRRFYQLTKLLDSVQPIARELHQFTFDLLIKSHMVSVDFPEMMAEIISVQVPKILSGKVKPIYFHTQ
The assay is described as follows: Binding affinity to androgen receptor (unknown origin) by fluorescence polarization assay. A digest of the protocol:
as §1

The species entered for assay [8] is Homo sapiens. The assay can be described thus: Selectivity ratio of Ki for progesterone receptor (unknown origin) to Ki for glucocorticoid receptor (unknown origin).
The species entered for assay [9] is Homo sapiens. The assay can be described thus: Selectivity ratio of Ki for androgen receptor (unknown origin) to Ki for glucocorticoid receptor (unknown origin).

SMILES strings stand for the structures.

As to `CC(C)(C(=O)Nc1nncs1)[C@H](c1ccccc1)c1ccc2c(cnn2-c2cccnc2)c1`, the EC50 (in general, the concentration that produces a half-maximal response) on Glucocorticoid receptor [1] is over 10000 nM; at Glucocorticoid receptor [4], 349 nM; at Glucocorticoid receptor [5] it was 185 nM. The Efficacy in assay [2] was determined as 35%; in assay [3], 58%. Besides, the Ki (as a rule, the dissociation constant of the complex between target and ligand, obtained from inhibition or displacement) on Glucocorticoid receptor [6] turned out to be 4 nM.

As for `CC(C)(C(=O)Nc1nncs1)[C@H](c1ccccc1)c1ccc2[nH]ncc2c1`, the Efficacy was under 30% in assay [7], under 30% in [2] and 35% in assay [3]. The EC50 on Glucocorticoid receptor [1] was over 10000 nM; at Glucocorticoid receptor [4] it was 617 nM; at Glucocorticoid receptor [5], over 5000 nM. For the same compound, the Ki at Glucocorticoid receptor [6] is 13 nM.

In the case of `CC(C)(C(=O)Nc1nccs1)[C@@H](c1ccccc1)c1ccc2c(cnn2-c2ccc(F)cc2)c1`, the figures for the Efficacy in [7], in assay [2] and in assay [3] were 94%, 97% and 92%, respectively. The 50% effective concentration (EC50) on Glucocorticoid receptor [1] is 7.6 nM; at Glucocorticoid receptor [4], 1.4 nM; on Glucocorticoid receptor [5], 0.5 nM. The same compound showed a Ki at Glucocorticoid receptor [6] of 6 nM.

Turning to `CC(C)(C(=O)Nc1nncs1)C(c1ccccc1)c1ccc2c(cnn2-c2ccncc2)c1` (racemic), the results for the Efficacy in assay [7], in assay [2] and in [3] were under 30%, 56% and 56%, respectively. For the same compound, the EC50 was over 10000 nM on Glucocorticoid receptor [1], 106 nM on Glucocorticoid receptor [4] and 78 nM on Glucocorticoid receptor [5]. The same compound came in with a Ki on Glucocorticoid receptor [6] of 1.9 nM.

For `CC(C)(C(=O)Nc1nncs1)[C@@H](c1ccccc1)c1ccc2c(cnn2-c2cccnc2)c1`, the Efficacy in assay [7] was 57%; in assay [2], 77%; in assay [3] it was 74%. Further, the EC50 at Glucocorticoid receptor [1] worked out at 132 nM; at Glucocorticoid receptor [4], 19 nM; on Glucocorticoid receptor [5] it was 19 nM. In addition, the Ki at Glucocorticoid receptor [6] was determined as 0.9 nM.

With `CC(C(=O)Nc1nncs1)[C@@H](c1ccccc1)c1ccc2c(cnn2-c2ccc(F)cc2)c1` (single isomer, unassigned; diastereomer 2), the Ki is 214 nM at Progesterone receptor and 243 nM on Androgen receptor.

On to `CC(C)(C(=O)Nc1nccs1)[C@H](c1ccccc1)c1ccc2c(cnn2-c2ccc(F)cc2)c1`, for which the Efficacy in assay [7] came to 59%; in assay [2], 81%; in assay [3] it was 56%. The EC50 on Glucocorticoid receptor [1] was found to be 435 nM; on Glucocorticoid receptor [4], 400 nM; on Glucocorticoid receptor [5], 58 nM. On Glucocorticoid receptor [6], this compound gave a Ki of 7.9 nM.

Take `CC(C)CCn1ncc2cc(C(c3ccccc3)C(C)(C)C(=O)Nc3nncs3)ccc21` (racemic): the values for the Efficacy in assay [7], in assay [2] and in [3] were 66%, 87% and 96%, respectively. Further, the results for the EC50 at Glucocorticoid receptor [1], at Glucocorticoid receptor [4] and at Glucocorticoid receptor [5] were 132 nM, 45 nM and 49 nM, respectively. The compound further came in with a Ki on Glucocorticoid receptor [6] of 5.7 nM.

`CC(C(=O)Nc1nncs1)[C@@H](c1ccccc1)c1ccc2c(cnn2-c2ccc(F)cc2)c1` (single isomer, unassigned; diastereomer 3): the Ki on Progesterone receptor is 22 nM; at Androgen receptor, over 4170 nM.

Turning to `CC(C)(C(=O)Nc1nncs1)[C@@H](c1ccccc1)c1ccc2[nH]ncc2c1`, the Efficacy is 41% in assay [7], 77% in assay [2] and 79% in [3]. Besides, the figures for the EC50 at Glucocorticoid receptor [1], at Glucocorticoid receptor [4] and at Glucocorticoid receptor [5] were 208 nM, 24 nM and 15 nM, respectively. Besides, the affinity at Glucocorticoid receptor [6], expressed as Ki, was 2.7 nM.

Regarding `CCCC(c1ccc2c(cnn2-c2ccc(F)cc2)c1)C(C)(C)C(=O)Nc1nncs1` (racemic), the figures for the Ratio Ki in the assay listed under Homo sapiens [8] and in the assay listed under Homo sapiens [9] were 10 and over 1000, respectively. The Ki came out at 109 nM at Progesterone receptor and 2510 nM at Androgen receptor. Moreover, the Efficacy in assay [3] was 60%. In addition, the EC50 on Glucocorticoid receptor [4] came out at 18 nM.

For the origin of these results see ChEMBL document CHEMBL2424628, “Discovery of potent and selective nonsteroidal indazolyl amide glucocorticoid receptor agonists” (Bioorg Med Chem Lett, 2013).
